MBD2 inh = inhibitors of human MBD2 binding to methylated oligonucleotide | TR-FRET | inhibition, % at 4.4 µM | 370,000 tested, 0.31% active; in the data active = inhibition above about 13%
Target sequence (Q9UBB5 whole entry, looked up): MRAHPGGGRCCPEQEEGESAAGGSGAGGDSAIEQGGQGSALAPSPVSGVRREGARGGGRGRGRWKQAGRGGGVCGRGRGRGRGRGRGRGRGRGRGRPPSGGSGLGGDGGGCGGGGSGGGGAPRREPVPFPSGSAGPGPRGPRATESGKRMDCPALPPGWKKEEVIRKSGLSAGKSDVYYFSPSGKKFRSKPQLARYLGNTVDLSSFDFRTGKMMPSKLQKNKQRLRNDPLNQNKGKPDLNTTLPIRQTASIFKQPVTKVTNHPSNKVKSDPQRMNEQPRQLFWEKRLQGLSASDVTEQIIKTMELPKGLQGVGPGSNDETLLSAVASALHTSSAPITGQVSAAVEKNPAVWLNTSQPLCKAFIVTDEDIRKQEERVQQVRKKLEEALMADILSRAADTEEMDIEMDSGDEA
CASP6 VEID inh = blocks human caspase-6 cleavage activity; P55212; purified caspase-6, Z-VEID-R110 cleavage fluorescence; inhibition, % at 12.5 µM; 350,000 tested, 0.53% active;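 active = mean inhibition across replicates at least about 35%, with every replicate also reaching that limit, limit read from the data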;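 note: 0% = median of neutral control wells and 100% = no fluorescence left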
TDP2 inh = blocks human TDP2 phosphodiesterase activity. recombinant TDP2, T5PNP hydrolysis, p-nitrophenol absorbance 415 nm. inhibition, % at 12.8 µM. O95551. 370,000 tested, 0.34% active;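 active = inhibition above the mean of all tested compounds plus 3 SD, set per campaign, cut at about 25% in these data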;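 note: 0% = DMSO with enzyme and 100% = buffer with substrate but no TDP2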
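test system = human TDP2 enzyme | input = TDP2 enzyme at 120 nM final | medium = 50 mM Tris-HCl pH 7.5 with Mg2+, KCl, DTT, BSA | also added = T5PNP substrate, 5 mM | times = 2 h at 37 °C | technique = epi absorbance | benchmarks = high control without enzyme, low control DMSO plus TDP2 | replication = each compound tested once, singlicate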
LEDGF integ inh = blocks HIV-1 LEDGF/p75-dependent DNA integration | TR-FRET IN-LEDGF/p75 DNA integration, Eu/Cy5 | inhibition, % at 3.7 µM | 370,000 tested, 0.64% active;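 active = inhibition above the screen-wide mean plus 3 SD, cut at about 13% in these data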;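 note: signal is the Cy5 over europium emission ratio at 671 and 618 nm; 0% = plate median of compound wells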
NSD2 HMT inh = blocks human histone methyltransferase NSD2. inhibition, % at 12.5 µM. AID 743445. 310,000 tested, 0.54% active. O96028. NSD2 peptide methylation, AlphaScreen, 120 min; in the data active = inhibition above about 50%
UHRF1 binding = blocks human UHRF1 binding to methylated DNA | Q96T88 | 370,000 tested, 0.75% active | inhibition, % at 4.4 µM | AID 687016 | UHRF1 binding to methylated oligo, TR-FRET; in the data active = inhibition above about 21%;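 note: UHRF1 SRA domain binding a hemimethylated CpG hairpin DNA probe; 0% = median of test compound wells and 100% = reference inhibitor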
Alpha artifact = AlphaScreen assay artifact in NSD2 counter-screen. shares compounds with NSD2 HMT inh. AlphaScreen artifact counterscreen, preloaded methylated H4 peptide. AC35, µM (top dose mostly 10 µM), for the others: top-dose activity change, negative = signal loss. 1,500 tested, 9.4% active. AID 1053174; call rule not given here
* hit, by the source's call. Rows were chosen to be rich in hits. Some 1.8% of all compounds tested hit in one or more screens of this group.

What do the screens show for `NC(=O)c1[nH]cnc1N=NN(CCO)Cc1ccccc1`?
MBD2 inh: 5.3; CASP6 VEID inh: 0.3; TDP2 inh: 6.2; LEDGF integ inh: -1.6; NSD2 HMT inh: 68.7*; UHRF1 binding: 12.2; Alpha artifact: -1.9%

How did Cc1cccc(NC(=O)CSCC(=O)NCc2cccc(C(F)(F)F)c2)c1 do in these assays?
MBD2 inh: 3.6; CASP6 VEID inh: -2.8; TDP2 inh: -8.8; LEDGF integ inh: 2.8; NSD2 HMT inh: 97.9*; UHRF1 binding: -0.7; Alpha artifact: 1.3%

How did Cc1ccc(S(=O)(=O)N2CCCCC2CCNC(=O)C(=O)Nc2ccccc2F)cc1 (stereo not drawn) do in these assays?
MBD2 inh: -3.8; CASP6 VEID inh: 0.2; TDP2 inh: 8.0; LEDGF integ inh: 1.1; NSD2 HMT inh: 94.5*; UHRF1 binding: -1.3; Alpha artifact: 1.8%

Results for Cc1ccc(S(=O)(=O)N[C@H]2CC[C@@H](CCNC(=O)CN3CCOCC3)O[C@H]2CO)cc1 ?
CASP6 VEID inh: 2.2

What do the screens show for `Cc1cc(C)nc(SCC(=O)Nc2ccc(S(=O)(=O)Nc3ncccn3)cc2)n1`?
MBD2 inh: -1.9; CASP6 VEID inh: -8.7; TDP2 inh: 0.8; LEDGF integ inh: 0.1; NSD2 HMT inh: -4.9; UHRF1 binding: -1.5

What do the screens show for `CCNC1=C(Cl)C(=O)c2ccccc2C1=O`?
MBD2 inh: -22.8; TDP2 inh: 9.6; LEDGF integ inh: 2.8; NSD2 HMT inh: 30.0; UHRF1 binding: -24.0

Results for Cc1ccccc1CS(=O)(=O)CC(O)CN1CCCC1=O (stereo not drawn) ?
MBD2 inh: -2.1; CASP6 VEID inh: -0.9; TDP2 inh: 17.6; LEDGF integ inh: -1.3; NSD2 HMT inh: 128.7*; UHRF1 binding: 0.6; Alpha artifact: -2.7%

How did O=C(O)C[C@H]1C[C@@H]2c3cc(NC(=O)C4CCC4)ccc3O[C@@H]2[C@H](CO)O1 do in these assays?
CASP6 VEID inh: 0.0

Results for COc1ccccc1OCCOc1ccc(/C=C2\C(=N)N3N=C(S(C)(=O)=O)SC3=NC2=O)cc1 ?
MBD2 inh: 4.8; CASP6 VEID inh: 0.7; TDP2 inh: -1.9; LEDGF integ inh: -2.8; NSD2 HMT inh: 71.1*; UHRF1 binding: 2.8; Alpha artifact: -7.4%

What do the screens show for `O=C(NC[C@@H]1CC[C@@H]2[C@@H](CN2S(=O)(=O)c2ccccc2[N+](=O)[O-])O1)C1CCCCC1`?
CASP6 VEID inh: -4.9

Results for CC1CCCC(NC(=O)COC(=O)c2c[nH]c(=O)[nH]c2=O)C1C (stereo not drawn) ?
MBD2 inh: 2.5; TDP2 inh: -2.4; LEDGF integ inh: 0.2; NSD2 HMT inh: 77.8*; UHRF1 binding: 3.8; Alpha artifact: -6.5%

Results for Cc1[nH][nH]c(=O)c1C(c1ccc(O)c([N+](=O)[O-])c1)c1c(C)[nH][nH]c1=O ?
MBD2 inh: -11.5; TDP2 inh: 13.4; LEDGF integ inh: 5.1; NSD2 HMT inh: 10.9; UHRF1 binding: -18.1

Results for COc1ccc(C(=O)N[C@H](C(=O)NCc2ccc(C)cc2)C(C)C)cc1 ?
MBD2 inh: -2.2; CASP6 VEID inh: 0.2; TDP2 inh: -8.6; LEDGF integ inh: -2.0; NSD2 HMT inh: 75.3*; UHRF1 binding: -0.6; Alpha artifact: -3.0%

How did O=C(CSc1nc(-c2ccccc2)c(-c2ccccc2)o1)N1CCCCC1 do in these assays?
MBD2 inh: -2.1; CASP6 VEID inh: 1.5; TDP2 inh: -16.7; LEDGF integ inh: 5.5; NSD2 HMT inh: 69.5*; UHRF1 binding: 2.2; Alpha artifact: -4.9%

Results for CCc1sc(C(=O)Nc2nc(C)cs2)cc1C ?
MBD2 inh: 3.7; CASP6 VEID inh: 0.6; TDP2 inh: -3.9; LEDGF integ inh: 0.1; NSD2 HMT inh: 51.5*; UHRF1 binding: 0.8; Alpha artifact: -6.3%

How did Cc1[nH][nH]c(=O)c1C(c1ccc(Br)cc1)c1c(C)[nH][nH]c1=O do in these assays?
MBD2 inh: -8.3; CASP6 VEID inh: 4.9; TDP2 inh: -4.2; LEDGF integ inh: -1.8; NSD2 HMT inh: 6.2; UHRF1 binding: -8.3

What do the screens show for `COc1ccc2c(C#N)c3ccccn3c2c1`?
MBD2 inh: 3.1; CASP6 VEID inh: 61.9*; TDP2 inh: 13.9; LEDGF integ inh: -0.2; NSD2 HMT inh: 51.6*; UHRF1 binding: 2.5; Alpha artifact: 9.4%
